Measured values published in ChEMBL document CHEMBL5154715, “Phenolic Lipids Derived from Cashew Nut Shell Liquid to Treat Metabolic Diseases” (J Med Chem, 2022).
Activity calls are given as the source filed them. The calls are words filed in the database; no cut-off is given here.

Experiments:
[1] = target: T1, Peroxisome proliferator-activated receptor alpha (Mus musculus) (UniProt P23204); assay: Agonist activity at human PPARalpha in mouse hepatocytes assessed as induction of cd36 mRNA expression at 50 uM incubated for 16 hrs by quantitative real-time PCR analysis; type: cell-based; conditions: Hepatocyte, filed as agonist
T1 sequence (whole entry): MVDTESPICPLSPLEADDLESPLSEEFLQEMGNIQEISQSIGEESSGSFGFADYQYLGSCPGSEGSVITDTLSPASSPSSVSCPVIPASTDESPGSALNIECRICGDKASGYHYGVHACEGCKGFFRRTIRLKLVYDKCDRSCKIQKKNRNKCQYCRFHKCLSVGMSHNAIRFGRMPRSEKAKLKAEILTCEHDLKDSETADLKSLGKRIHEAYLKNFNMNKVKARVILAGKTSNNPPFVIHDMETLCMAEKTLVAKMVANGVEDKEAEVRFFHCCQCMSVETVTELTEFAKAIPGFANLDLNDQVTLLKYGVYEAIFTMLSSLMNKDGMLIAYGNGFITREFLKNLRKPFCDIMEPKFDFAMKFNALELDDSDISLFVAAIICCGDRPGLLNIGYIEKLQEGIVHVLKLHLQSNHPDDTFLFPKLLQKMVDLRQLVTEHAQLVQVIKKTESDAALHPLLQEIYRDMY
Summary of the method: (§1)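 Collagenase-perfused mouse primary hepatocytes from WT mice, plated 2 h in attachment medium, overnight in M199 with 5% charcoal-stripped FBS and 1 nM insulin. Treated next day in serum-free M199 with 50 μM compound for 16 h. RNA qPCR (SYBR Green), comparative Ct method.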

[2] = target: T1, Peroxisome proliferator-activated receptor alpha (Mus musculus); assay: Agonist activity at human PPARalpha in mouse hepatocytes assessed as induction of Fgf21 mRNA expression at 50 uM incubated for 16 hrs by quantitative real-time PCR analysis; type: cell-based; conditions: Hepatocyte, filed as agonist; summary of the method: as §1
[3] = target: T1, Peroxisome proliferator-activated receptor alpha (Mus musculus); assay: Agonist activity at human PPARalpha in mouse hepatocytes assessed as induction of Pdk4 mRNA expression at 50 uM incubated for 16 hrs by quantitative real-time PCR analysis; type: cell-based; conditions: Hepatocyte, filed as agonist; summary of the method: as §1
[4] = target: T1, Peroxisome proliferator-activated receptor alpha (Mus musculus); assay: Agonist activity at human PPARalpha in mouse hepatocytes assessed as induction of fabp1 mRNA expression at 50 uM incubated for 16 hrs by quantitative real-time PCR analysis; type: cell-based; conditions: Hepatocyte, filed as agonist; summary of the method: as §1
[5] = system: Danio rerio; assay: In vivo agonist activity at human GFP-tagged PPARalpha in transgenic zebrafish assessed as increase in GFP expression in CNS at 5 uM measured after 14 hrs by microscopy
[6] = system: Danio rerio; assay: In vivo agonist activity at human GFP-tagged PPARalpha in transgenic zebrafish assessed as increase in GFP expression in heart at 5 uM measured after 14 hrs by microscopy
[7] = system: Danio rerio; assay: In vivo agonist activity at human GFP-tagged PPARalpha in transgenic zebrafish assessed as increase in GFP expression in muscle at 5 uM measured after 14 hrs by microscopy
[8] = system: Danio rerio; assay: In vivo agonist activity at human GFP-tagged PPARalpha in transgenic zebrafish assessed as increase in GFP expression in retina at 5 uM measured after 14 hrs by microscopy
[9] = system: Danio rerio; assay: In vivo agonist activity at human GFP-tagged PPARalpha in transgenic zebrafish assessed as increase in GFP expression in epidermis at 5 uM measured after 14 hrs by microscopy
[10] = target: T2, Peroxisome proliferator-activated receptor alpha (Homo sapiens) (UniProt Q07869); assay: Agonist activity at human PPARalpha transfected in HEK293 cells assessed as relative luciferase unit at 50 uM measured after 16 hrs by luciferase reporter gene assay; type: cell-based; conditions: filed as agonist
T2 sequence (whole entry): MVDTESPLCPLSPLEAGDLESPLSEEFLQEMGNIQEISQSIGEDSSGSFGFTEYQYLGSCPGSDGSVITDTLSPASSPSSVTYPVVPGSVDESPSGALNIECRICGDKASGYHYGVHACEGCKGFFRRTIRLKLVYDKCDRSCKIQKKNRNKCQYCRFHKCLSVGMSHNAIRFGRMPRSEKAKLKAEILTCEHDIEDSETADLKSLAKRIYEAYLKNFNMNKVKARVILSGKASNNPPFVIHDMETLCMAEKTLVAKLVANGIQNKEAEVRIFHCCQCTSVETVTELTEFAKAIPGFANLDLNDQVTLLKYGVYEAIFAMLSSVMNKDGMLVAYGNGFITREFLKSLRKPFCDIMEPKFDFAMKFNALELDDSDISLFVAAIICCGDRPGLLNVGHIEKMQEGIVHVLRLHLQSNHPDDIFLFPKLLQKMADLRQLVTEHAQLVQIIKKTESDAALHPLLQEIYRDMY
Summary of the method: (§2)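 GAL4-hPPAR (α or γ) plus UAS-luciferase and β-galactosidase transiently co-transfected into HEK293 cells, then treated with 50 μM compound for 16 h. RLU = luciferase/β-galactosidase × time, vehicle (DMSO) set to 1. Mean ± SD, N = 3; one-way ANOVA with Holm–Šidák vs vehicle.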

[11] = target: T2, Peroxisome proliferator-activated receptor alpha (Homo sapiens); assay: Stabilization of human PPARalpha LBD assessed as change in melting temperature at 25 uM by thermal shift assay
Summary of the method: (§3)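 Purified hPPAR LBD at 1 mg/mL (∼25 μM) with ligand (α-LBD at 25 μM; γ- and δ-LBD at 50 μM). Static light scattering at 473 nm from 25 to 70 °C in 0.5 °C steps, 1 °C/min. Tm from four-parameter fit; ΔTm relative to DMSO; mean ± SEM, N = 3.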

[12] = target: T3, Peroxisome proliferator-activated receptor alpha (Homo sapiens, UniProt Q07869); assay: Agonist activity at human PPARalpha expressed in HEK293 cells by luciferase/beta-galactosidase reporter gene assay; type: cell-based
T3 sequence (Q07869 whole entry): T2 sequence (whole entry)
Summary of the method: (§4)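 HEK293 cells in charcoal-stripped FBS, calcium phosphate co-transfected with GAL4-hPPAR LBD fusion, UAS-luciferase and β-galactosidase. Ligand added 6–8 h post transfection, full dose–response, harvested 14–16 h later. Luciferase normalized to β-galactosidase.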

[13] = target: T4, Peroxisome proliferator-activated receptor delta (Homo sapiens) (UniProt Q03181); assay: Stabilization of human PPARdelta LBD assessed as change in melting temperature at 50 uM by thermal shift assay
T4 sequence (whole entry): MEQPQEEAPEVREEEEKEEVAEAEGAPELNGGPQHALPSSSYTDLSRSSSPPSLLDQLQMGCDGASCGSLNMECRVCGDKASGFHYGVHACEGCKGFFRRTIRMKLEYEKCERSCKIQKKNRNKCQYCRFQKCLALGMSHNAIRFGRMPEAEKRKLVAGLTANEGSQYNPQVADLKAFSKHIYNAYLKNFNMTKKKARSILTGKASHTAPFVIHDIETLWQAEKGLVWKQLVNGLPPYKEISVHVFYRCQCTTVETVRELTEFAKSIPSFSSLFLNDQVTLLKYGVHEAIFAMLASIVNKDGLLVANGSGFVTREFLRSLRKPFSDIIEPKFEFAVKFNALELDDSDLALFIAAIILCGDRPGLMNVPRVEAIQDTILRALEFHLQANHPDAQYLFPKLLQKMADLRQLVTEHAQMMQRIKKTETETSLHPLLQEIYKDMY

[14] = target: T5, Peroxisome proliferator-activated receptor gamma (Mus musculus) (UniProt P37238); assay: Agonist activity at human PPARgamma in mouse 3T3-L1 cells assessed as induction of adipogenic differentiation at 25 uM measured after 11 days by Oil Red O staining analysis; type: cell-based; conditions: filed as agonist, time 11.0 day
T5 sequence (whole entry): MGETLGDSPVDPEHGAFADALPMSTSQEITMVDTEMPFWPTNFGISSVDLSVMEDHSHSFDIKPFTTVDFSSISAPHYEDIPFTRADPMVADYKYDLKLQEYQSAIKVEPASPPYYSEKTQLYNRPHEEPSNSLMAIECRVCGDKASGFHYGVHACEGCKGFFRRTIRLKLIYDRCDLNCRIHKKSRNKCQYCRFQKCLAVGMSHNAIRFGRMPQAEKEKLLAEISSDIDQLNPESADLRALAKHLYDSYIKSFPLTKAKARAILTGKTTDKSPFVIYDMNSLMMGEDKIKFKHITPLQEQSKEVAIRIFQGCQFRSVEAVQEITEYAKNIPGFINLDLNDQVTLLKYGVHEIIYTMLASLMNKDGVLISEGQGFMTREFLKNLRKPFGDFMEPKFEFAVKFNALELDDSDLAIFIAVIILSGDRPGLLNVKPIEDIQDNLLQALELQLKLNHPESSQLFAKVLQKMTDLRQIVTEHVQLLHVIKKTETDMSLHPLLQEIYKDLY
Summary of the method: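 3T3-L1 cells differentiated for 11 days (IBMX/dexamethasone/insulin induction, then insulin, then maintenance medium) with 25 μM compound or 10 μM rosiglitazone from day 0. Cells formalin-fixed and stained with 0.6% Oil Red O. Lipid quantified spectrophotometrically after dye extraction.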

[15] = target: T6, Peroxisome proliferator-activated receptor gamma (Homo sapiens) (UniProt P37231); assay: Agonist activity at human PPARgamma transfected in HEK293 cells assessed as relative luciferase unit at 50 uM measured after 16 hrs by luciferase reporter gene assay; type: cell-based; conditions: filed as agonist; summary of the method: as §2
T6 sequence (whole entry): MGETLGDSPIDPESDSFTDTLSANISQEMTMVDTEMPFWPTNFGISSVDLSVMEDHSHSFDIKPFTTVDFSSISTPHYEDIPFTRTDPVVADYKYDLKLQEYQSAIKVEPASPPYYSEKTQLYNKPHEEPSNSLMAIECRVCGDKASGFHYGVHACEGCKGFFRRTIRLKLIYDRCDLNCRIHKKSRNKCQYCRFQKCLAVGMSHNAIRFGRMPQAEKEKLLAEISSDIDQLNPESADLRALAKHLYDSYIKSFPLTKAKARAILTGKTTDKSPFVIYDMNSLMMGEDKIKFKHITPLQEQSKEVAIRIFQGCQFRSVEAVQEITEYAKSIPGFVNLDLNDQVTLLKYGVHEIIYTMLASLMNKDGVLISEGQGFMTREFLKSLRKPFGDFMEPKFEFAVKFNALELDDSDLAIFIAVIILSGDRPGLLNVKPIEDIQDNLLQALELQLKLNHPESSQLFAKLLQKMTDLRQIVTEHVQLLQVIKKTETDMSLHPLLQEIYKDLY

[16] = Metabolic stability in C57BL/6 mouse liver microsomes assessed as half life; type: ADME, Microsome; conditions: time 2 min
[17] = target: T2, Peroxisome proliferator-activated receptor alpha (Homo sapiens); assay: Agonist activity at human PPARalpha expressed in HEK293 cells assessed as maximal activity by luciferase/beta-galactosidase reporter gene assay relative to GW7647; type: cell-based; summary of the method: as §4
[18] = Metabolic stability in C57BL/6 mouse liver microsomes assessed as parent compound remaining incubated for 120 mins; type: ADME, Microsome; conditions: read-out: Stability
[19] = target: T7, Peroxisome proliferator-activated receptor gamma (Homo sapiens, UniProt P37231); assay: Agonist activity at human PPARgamma expressed in HEK293 cells by luciferase/beta-galactosidase reporter gene assay; type: cell-based; summary of the method: as §4
T7 sequence (P37231 whole entry): T6 sequence (whole entry)

[20] = system: Danio rerio; assay: In vivo agonist activity at human GFP-tagged PPARalpha in transgenic zebrafish assessed as increase in GFP expression in brain at 8.9 uM measured after 14 hrs by microscopy
[21] = target: T6, Peroxisome proliferator-activated receptor gamma (Homo sapiens); assay: Stabilization of human PPARgamma LBD assessed as change in melting temperature at 50 uM by thermal shift assay
[22] = target: T6, Peroxisome proliferator-activated receptor gamma (Homo sapiens); assay: Agonist activity at human PPARgamma expressed in HEK293 cells assessed as maximal activity by luciferase/beta-galactosidase reporter gene assay relative to rosiglitazone; type: cell-based; summary of the method: as §4
[23] = system: Danio rerio; assay: In vivo agonist activity at human GFP-tagged PPARalpha in transgenic zebrafish assessed as increase in GFP expression in brain at 1.5 uM measured after 14 hrs by microscopy
[24] = system: Danio rerio; assay: In vivo agonist activity at human GFP-tagged PPARalpha in transgenic zebrafish assessed as increase in GFP expression in muscle at 1.5 uM measured after 14 hrs by microscopy
[25] = system: Danio rerio; assay: In vivo agonist activity at human GFP-tagged PPARalpha in transgenic zebrafish assessed as increase in GFP expression in heart at 1.5 uM measured after 14 hrs by microscopy
[26] = system: Danio rerio; assay: In vivo agonist activity at human GFP-tagged PPARgamma in transgenic zebrafish assessed as increase in GFP expression in muscle at 1 uM measured after 14 days by microscopy; type: functional, organism-based; conditions: time 14.0 day
[27] = system: Danio rerio; assay: In vivo agonist activity at human GFP-tagged PPARgamma in transgenic zebrafish assessed as increase in GFP expression in CNS at 1 uM measured after 14 days by microscopy; type: functional, organism-based; conditions: time 14.0 day
[28] = system: Danio rerio; assay: In vivo agonist activity at human GFP-tagged PPARalpha in transgenic zebrafish assessed as increase in GFP expression in yolk sac at 1.5 uM measured after 14 hrs by microscopy
[29] = target: T6, Peroxisome proliferator-activated receptor gamma (Homo sapiens); conditions: dose 50.0 µM
[30] = system: Danio rerio; assay: In vivo agonist activity at human GFP-tagged PPARgamma in transgenic zebrafish assessed as increase in GFP expression in tail bud at 0.1 uM measured after 14 hrs by microscopy
[31] = target: T4, Peroxisome proliferator-activated receptor delta (Homo sapiens); assay: Stabilization of human PPARdelta LBD assessed as change in melting temperature at 50 uM by thermal shift assay; summary of the method: as §3

Cc1cccc(Nc2cc(Cl)nc(SCC(=O)O)n2)c1C
Activity [1]: Active
Activity [2]: Active
Activity [3]: Active
Activity [4]: Active
Activity [5]: Active
Activity [6]: Active
Activity [7]: Active
Activity [8]: Active
Activity [9]: Active

CCCCCCCCCCCCCCCc1cccc(OC(C)(C)C(=O)OCC)c1
Activity [10]: Active
ΔTm [11]: 0.6 °C
EC50 [12]: 8.9 µM
ΔTm [13]: 0.5 °C
Activity [14]: Active
Activity [15]: Active
half-life [16]: 335 min
Emax [17]: 5%
remaining at 2 h [18]: 78%
EC50 [19]: 3.9 µM
Activity [20]: Active
ΔTm [21]: 0.2 °C
Emax [22]: 30%

Cc1cc(SCc2sc(-c3ccc(C(F)(F)F)c(F)c3)nc2C)ccc1OCC(=O)O
Activity [23]: Active
Activity [24]: Active
Activity [25]: Active
Activity [26]: Active
Activity [27]: Active
Activity [28]: Active

CN(CCOc1ccc(CC2SC(=O)NC2=O)cc1)c1ccccn1 (configuration not stated)
ΔTm [29]: 5 °C
ΔTm [21]: 5 °C
Activity [30]: Active

O=C(O)COc1ccc(SCC=C(c2ccc(Br)cc2)c2ccc(Br)cc2)cc1Cl
ΔTm [31]: 7.7 °C
